pEC50: −log10 of the molar value.
Columns and labels:
[1] = molecular target: T1, Glutamate NMDA receptor; GRIN1/GRIN2A (Homo sapiens, UniProt Q05586+Q12879); assay: Positive allosteric modulation of GluN1/GluN2A NMDAR (unknown origin) expressed in Dox-inducible cells measured every 5 mins by BD calcium indicator dye based-fluorescence analysis in presence of glutamate/glycine; format: cell-based
Summary of the method: (§1)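 GluN2A-containing NMDAR cell line, harvested, seeded, doxycycline 2 µg/mL overnight with 500 µM ketamine for protection, then washed and loaded with calcium dye for 50 min. Compound added at 2x concentration in 2x EC30 Glu (EC30 set daily from Glu dose-response); saturating Gly throughout; fluorescence recorded over 5 min.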

[2] = molecular target: T1, Glutamate NMDA receptor; GRIN1/GRIN2A; assay: Positive allosteric modulation of GluN1/GluN2A NMDAR (unknown origin) expressed in Dox-inducible cells at 125 uM measured every 5 mins by BD calcium indicator dye based-fluorescence analysis in presence of glutamate/glycine; format: cell-based; summary of the method: as §1
[3] = molecular target: T2, Glutamate receptor 2 (Homo sapiens, UniProt P42262); assay: Positive allosteric modulation of human GluA2 AMPAR flip isomer expressed in Dox-inducible cells at 125 uM measured every 5 mins by BD calcium indicator dye based-fluorescence analysis in presence of glutamate; format: cell-based
[4] = molecular target: T2, Glutamate receptor 2; assay: Positive allosteric modulation of human GluA2 AMPAR flop isomer expressed in Dox-inducible cells measured every 5 mins by BD calcium indicator dye based-fluorescence analysis in presence of glutamate; format: cell-based
[5] = molecular target: T2, Glutamate receptor 2; assay: Positive allosteric modulation of human GluA2 AMPAR flop isomer expressed in Dox-inducible cells at 125 uM measured every 5 mins by BD calcium indicator dye based-fluorescence analysis in presence of glutamate; format: cell-based
[6] = tested on: human MDR1 (P-gp); assay: Efflux ratio of permeability from basolateral to apical over apical to basolateral side in MDCK cells expressing human MDR1; format: ADME, cell-based, Canis lupus familiaris; details: dog
[7] = molecular target: T2, Glutamate receptor 2; assay: Positive allosteric modulation of human GluA2 AMPAR flip isomer expressed in Dox-inducible cells measured every 5 mins by BD calcium indicator dye based-fluorescence analysis in presence of glutamate; format: cell-based

T2 sequence (P42262 whole entry): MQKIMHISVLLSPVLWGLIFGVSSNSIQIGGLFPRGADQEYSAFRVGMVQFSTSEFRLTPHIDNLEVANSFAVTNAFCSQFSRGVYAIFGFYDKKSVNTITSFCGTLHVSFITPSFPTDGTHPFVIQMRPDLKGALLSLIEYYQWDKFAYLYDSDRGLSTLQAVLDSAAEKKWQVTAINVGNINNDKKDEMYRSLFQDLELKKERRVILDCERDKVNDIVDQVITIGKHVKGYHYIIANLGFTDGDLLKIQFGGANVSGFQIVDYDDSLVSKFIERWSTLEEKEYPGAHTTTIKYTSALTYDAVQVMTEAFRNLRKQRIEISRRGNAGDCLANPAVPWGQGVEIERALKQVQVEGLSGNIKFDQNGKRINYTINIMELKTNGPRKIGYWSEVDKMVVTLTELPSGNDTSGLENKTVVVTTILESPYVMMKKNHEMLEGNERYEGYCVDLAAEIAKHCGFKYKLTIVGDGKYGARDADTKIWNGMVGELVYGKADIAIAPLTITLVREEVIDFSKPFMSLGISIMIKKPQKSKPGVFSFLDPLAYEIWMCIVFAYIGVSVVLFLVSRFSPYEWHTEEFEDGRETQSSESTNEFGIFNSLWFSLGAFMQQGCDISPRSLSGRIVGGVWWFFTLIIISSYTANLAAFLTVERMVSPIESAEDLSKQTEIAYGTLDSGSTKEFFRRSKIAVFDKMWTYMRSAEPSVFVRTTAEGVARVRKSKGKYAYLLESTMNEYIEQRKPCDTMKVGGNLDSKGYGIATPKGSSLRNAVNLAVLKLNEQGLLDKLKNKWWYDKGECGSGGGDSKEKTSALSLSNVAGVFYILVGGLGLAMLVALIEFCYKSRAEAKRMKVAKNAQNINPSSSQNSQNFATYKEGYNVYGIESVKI

SMILES	pEC50 [1]	%max [2]	%max [3]	pEC50 [4]	%max [5]	efflux ratio [6]	pEC50 [7]
CCCN(Cc1cc(=O)n2c(C(=O)NCC)c(C)sc2n1)c1ccc(F)cc1	6.88	171%	5%	4.31	32%	12.6	
Cc1sc2nc(Cn3nc(C(F)(F)F)cc3Cl)cc(=O)n2c1[C@@H]1C[C@H]1CO	7.75	147%	85%	7.32	52%	1.3	6.82
CCNC(=O)c1c(C)sc2nc(Cc3cccc(C#N)c3F)cc(=O)n12	5.04	102%	3%		3%	3.1	
Cc1sc2nc(COc3ccc(F)cc3)cc(=O)n2c1[C@@H]1C[C@H]1CO	6.42	122%	7%	5.64	6%	0.8	5.27
CCN(Cc1cc(=O)n2c(CCO)c(C)sc2n1)c1ccc(F)cc1	6.80	168%	72%	6.24	75%	0.9	4.98
CCNC(=O)c1c(C)sc2nc(CN(CC)c3ccc(F)cn3)cc(=O)n12	5.77	170%	6%		13%	22	
CCNC(=O)c1c(C)sc2nc(Cn3ccc(C(F)(F)F)n3)cc(=O)n12	4.77	99%	2%		1%	21.5	
CCNC(=O)c1c(C)sc2nc(Cc3cc(C#N)ccc3C3CC3)cc(=O)n12	4.76	102%	2%		2%	44	
CCN(Cc1cc(=O)n2c(C3CCC3)c(C)sc2n1)c1ccc(F)cc1	5.59	122%	38%	5.07	20%		4.44
CCNC(=O)c1c(C)sc2nc(Cc3cccc(C#N)c3)cc(=O)n12	4.21	71%	10%	4.27	8%	25	4.48
Cc1sc2nc(Cc3cccc(C(F)(F)F)c3F)cc(=O)n2c1C1CC1CO (racemic)	6.34	117%	57%	6.44	27%	0.51	5.77
CCN(Cc1cc(=O)n2c(C#N)c(C)sc2n1)c1ccc(F)cc1	6.89	181%	13%	4.97	60%	0.9	4.18
CCNC(=O)c1c(C)sc2nc(C(C)c3cccc(C(F)(F)F)c3F)cc(=O)n12 (racemic)	5.51	75%	4%		8%	2.2	
CCN(Cc1cc(=O)n2c(-c3cccnc3)c(C)sc2n1)c1ccc(F)cc1	6.77	144%	75%	5.35	11%	1.2	4.47
CCNC(=O)c1c(C)sc2nc(Cn3nc(C(F)(F)F)cc3OCC)cc(=O)n12	6.38	144%	32%	5.04	43%	57	
CCNC(=O)c1c(C)sc2nc(CN(C)c3ccc(F)cc3)cc(=O)n12	6.36	159%	2%		2%	8.6	
CCN(Cc1cc(=O)n2c(-c3cncnc3)c(C)sc2n1)c1ccc(F)cc1	6.86	148%	56%	6.01	16%	1.2	
CCN(Cc1cc(=O)n2c([C@@H]3C[C@H]3CO)c(C)sc2n1)c1ccc(F)cc1	7.61	184%	84%	6.69	64%	1.2	6.06
CCN(Cc1cc(=O)n2c(C(C)C)c(C)sc2n1)c1ccc(F)cc1	6.16	129%	15%		1%	1.3	4.46
Cc1sc2nc(Cn3nc(C(F)(F)F)cc3Cl)cc(=O)n2c1[C@@H]1C[C@H]1C#N	7.53	151%	91%	7.14	93%	5.3	6.15
O=c1cc(Cn2nc(C(F)(F)F)cc2Cl)nc2sc(C(F)(F)F)c([C@@H]3C[C@H]3CO)n12	7.14	144%	66%	5.60	41%	1	4.44
CCN(Cc1cc(=O)n2c(CO)c(C)sc2n1)c1ccc(F)cc1	6.19	153%	39%	5.72	83%	1.1	4.18
CCN(Cc1cc(=O)n2c(C(C)(C)O)c(C)sc2n1)c1ccc(F)cc1	7.20	157%	65%	5.62	5%	1	4.91
CCNC(=O)c1c(C)sc2nc(Cc3cccc(C(F)(F)F)c3)cc(=O)n12	5.72	113%	18%	4.18	21%	20	
CCNC(=O)c1c(C)sc2nc(Cn3nc(C(F)(F)F)cc3C)cc(=O)n12	5.31	128%	8%		19%	33	
CCNC(=O)c1c(C)sc2nc(Cn3nc(C(F)(F)F)cc3C3CC3)cc(=O)n12	6.27	147%	54%	5.19	60%	2.2	
CCNC(=O)c1c(C)sc2nc(Cn3nc(C(F)(F)F)cc3OCC(C)C)cc(=O)n12	4.24	60%	3%		10%	3.7	
CCN(Cc1cc(=O)n2c(C(=O)NC)c(C)sc2n1)c1ccc(F)cc1	6.88	185%	18%		38%	9.8	
CCNC(=O)c1c(C)sc2nc(Cc3cc(C#N)ccc3Cl)cc(=O)n12	4.89	94%	1%		0%	22	
CCNC(=O)c1c(C)sc2nc(CNc3ccc(F)cc3)cc(=O)n12	5.15	123%	8%		19%	5.8	
